Among the data in ChEMBL document CHEMBL1122018, “Synthesis and orexigenic activity of some 1-methyl-4-piperidylidene-Substituted pyrrolo[2,1-g][3] benzazepine and dibenzocycloheptene derivatives” (1982) are Average consumed values, retold here.

Assay type in all cases: functional
Experiment [1] has as its system Felis catus. The experiment in a line: Average food consumed at the dose of 0.063 mg/kg (po) using 10 cats per dose level at 180 min (control day/ test day); 62/219.
Experiment [2] has as its system Felis catus. The experiment in a line: Average food consumed at the dose of 0.063 mg/kg (po) using 10 cats per dose level at 60 min (control day/ test day); 37/178.
The subject of experiment [3] is Felis catus. The experiment in a line: Average food consumed at the dose of 0.063 mg/kg (po) using 10 cats per dose level at 30 min (control day/ test day); 28/137.
Experiment [4] has as its system Felis catus. Nature of the experiment: Average food consumed at the dose of 0.50 mg/kg (po) using 10 cats per dose level at 180 min (control day/ test day); 46/243. The note with it: dose 0.5 mg/kg. In short, it runs like this:
(§1)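 Cats given test compound suspended in 1% methylcellulose, or 1% methylcellulose placebo, by gavage 30 min before a preweighed test meal. Food was offered in surplus for 3 h, and intake was found by reweighing at 30, 60 and 180 min. Ten cats per dose, each dosed no more than once weekly. Test-day intake was compared with the preceding control day by two-tailed paired t test (p < 0.05); values are mean ± SD.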

Experiment [5] concerns Felis catus. The experiment in a line: Average food consumed at the dose of 0.50 mg/kg (po) using 10 cats per dose level at 30 min (control day/ test day); 51/189. To be noted: dose 0.5 mg/kg. In short, it runs like this:
as §1

Experiment [6] deals with Felis catus. The experiment in a line: Average food consumed at the dose of 0.016 mg/kg (po) using 10 cats per dose level at 180 min (control day/ test day); 33/182.
Experiment [7] has as its system Felis catus. Nature of the experiment: Average food consumed at the dose of 0.016 mg/kg (po) using 10 cats per dose level at 30 min (control day/ test day); 16/91.
The test system of experiment [8] is Felis catus. Nature of the experiment: Average food consumed at the dose of 0.016 mg/kg (po) using 10 cats per dose level at 60 min (control day/ test day); 16/119.
The test system of experiment [9] is Felis catus. Nature of the experiment: Average food consumed at the dose of 0.50 mg/kg (po) using 10 cats per dose level at 60 min (control day/ test day); 44/217. To be noted: dose 0.5 mg/kg. The method, boiled down:
as §1

Experiment [10] concerns Felis catus. The experiment in a line: Average food consumed at the dose of 0.25 mg/kg (po) using 10 cats per dose level at 180 min (control day/ test day); 46/239.
In experiment [11] the test system is Felis catus. Nature of the experiment: Average food consumed at the dose of 0.25 mg/kg (po) using 10 cats per dose level at 30 min (control day/ test day); 33/172. The method, boiled down: as §1
The subject of experiment [12] is Felis catus. Nature of the experiment: Average food consumed at the dose of 0.25 mg/kg (po) using 10 cats per dose level at 60 min (control day/ test day); 40/208. The method, boiled down: as §1
Experiment [13] has as its system Felis catus. Nature of the experiment: Average food consumed at the dose of 0.063 mg/kg (po) using 10 cats per dose level at 30 min (control day/ test day); 13/120.
Experiment [14] concerns Felis catus. The experiment in a line: Average food consumed at the dose of 0.063 mg/kg (po) using 10 cats per dose level at 60 min (control day/ test day); 22/144.
Experiment [15] relates to Felis catus. Nature of the experiment: Average food consumed at the dose of 0.50 mg/kg (po) using 10 cats per dose level at 30 min (control day/ test day); 39/204. To be noted: dose 0.5 mg/kg. The method, boiled down: as §1
The subject of experiment [16] is Felis catus. The experiment in a line: Average food consumed at the dose of 0.50 mg/kg (po) using 10 cats per dose level at 60 min (control day/ test day); 35/219. To be noted: dose 0.5 mg/kg. The method, boiled down: as §1
Experiment [17] relates to Felis catus. The experiment in a line: Average food consumed at the dose of 0.016 mg/kg (po) using 10 cats per dose level at 180 min (control day/ test day); 45/215.
The subject of experiment [18] is Felis catus. The experiment in a line: Average food consumed at the dose of 0.016 mg/kg (po) using 10 cats per dose level at 30 min (control day/ test day); 21/142.
The test system of experiment [19] is Felis catus. Nature of the experiment: Average food consumed at the dose of 0.063 mg/kg (po) using 10 cats per dose level at 180 min (control day/ test day); 50/190.
In experiment [20] the test system is Felis catus. Nature of the experiment: Average food consumed at the dose of 0.25 mg/kg (po) using 10 cats per dose level at 180 min (control day/ test day); 50/239.
The subject of experiment [21] is Felis catus. The experiment in a line: Average food consumed at the dose of 0.25 mg/kg (po) using 10 cats per dose level at 30 min (control day/ test day); 38/175. The method, boiled down:
as §1

Experiment [22] relates to Felis catus. Nature of the experiment: Average food consumed at the dose of 0.25 mg/kg (po) using 10 cats per dose level at 60 min (control day/ test day); 39/212. The method, boiled down:
as §1

For experiment [23], the system named is Felis catus. Nature of the experiment: Average food consumed at the dose of 0.50 mg/kg (po) using 10 cats per dose level at 180 min (control day/ test day); 32/234. To be noted: dose 0.5 mg/kg. The method, boiled down: as §1
Experiment [24] relates to Felis catus. Nature of the experiment: Average food consumed at the dose of 0.016 mg/kg (po) using 10 cats per dose level at 60 min (control day/ test day); 31/168.
For experiment [25], the system named is Felis catus. Nature of the experiment: Average food consumed at the dose of 0.063 mg/kg (po) using 10 cats per dose level at 180 min (control day/ test day); 59/195.
For experiment [26], the system named is Felis catus. Nature of the experiment: Average food consumed at the dose of 0.063 mg/kg (po) using 10 cats per dose level at 30 min (control day/ test day); 14/112.
The test system of experiment [27] is Felis catus. Nature of the experiment: Average food consumed at the dose of 0.063 mg/kg (po) using 10 cats per dose level at 60 min (control day/ test day); 28/130.
Experiment [28] concerns Felis catus. The experiment in a line: Average food consumed at the dose of 0.50 mg/kg (po) using 10 cats per dose level at 180 min (control day/ test day); 50/256. The note with it: dose 0.5 mg/kg. The method, boiled down:
as §1

In experiment [29] the test system is Felis catus. The experiment in a line: Average food consumed at the dose of 0.50 mg/kg (po) using 10 cats per dose level at 30 min (control day/ test day); 47/190. To be noted: dose 0.5 mg/kg. In short, it runs like this: as §1
The subject of experiment [30] is Felis catus. Nature of the experiment: Average food consumed at the dose of 0.016 mg/kg (po) using 10 cats per dose level at 180 min (control day/ test day); 46/193.
The subject of experiment [31] is Felis catus. Nature of the experiment: Average food consumed at the dose of 0.016 mg/kg (po) using 10 cats per dose level at 30 min (control day/ test day); 35/118.
Experiment [32] deals with Felis catus. The experiment in a line: Average food consumed at the dose of 0.016 mg/kg (po) using 10 cats per dose level at 60 min (control day/ test day); 41/160.
Experiment [33] has as its system Felis catus. The experiment in a line: Average food consumed at the dose of 0.50 mg/kg (po) using 10 cats per dose level at 60 min (control day/ test day); 50/221. To be noted: dose 0.5 mg/kg. In short, it runs like this:
as §1

For experiment [34], the system named is Felis catus. Nature of the experiment: Average food consumed at the dose of 0.25 mg/kg (po) using 10 cats per dose level at 180 min (control day/ test day); 45/231.
The test system of experiment [35] is Felis catus. Nature of the experiment: Average food consumed at the dose of 0.25 mg/kg (po) using 10 cats per dose level at 30 min (control day/ test day); 34/165. In short, it runs like this:
as §1

The subject of experiment [36] is Felis catus. Nature of the experiment: Average food consumed at the dose of 0.25 mg/kg (po) using 10 cats per dose level at 60 min (control day/ test day); 35/200. The method, boiled down: as §1

As for `CN1CCC(=C2c3ccccc3C=Cn3cccc32)CC1.O=C(O)C(=O)O`, the Average consumed in the experiment on Felis catus [1] is given as 166 g; in the experiment with Felis catus [2], 100 g; in the experiment on Felis catus [3], 66 g; in the experiment with Felis catus [4] it was 193 g; with Felis catus [5] it was 133 g; in the experiment on Felis catus [6], 126 g. In addition, the Average consumed came to 43 g in the experiment on Felis catus [7]; 69 g with Felis catus [8]; 148 g with Felis catus [9]; 183 g in the experiment on Felis catus [10]; 113 g in the experiment with Felis catus [11]; 134 g in the experiment on Felis catus [12].
For `CN1CCC(=C2c3ccccc3CCn3cccc32)CC1.O=C(O)C(=O)O`, the Average consumed with Felis catus [13] is recorded as 52 g; with Felis catus [14], 74 g; with Felis catus [15], 117 g; in the experiment on Felis catus [16] it was 137 g; in the experiment with Felis catus [17], 159 g; in the experiment on Felis catus [18], 77 g. Besides, the Average consumed was determined as 133 g in the experiment with Felis catus [19]; 175 g in the experiment on Felis catus [20]; 91 g in the experiment on Felis catus [21]; 124 g in the experiment on Felis catus [22]; 166 g in the experiment with Felis catus [23]; 106 g in the experiment with Felis catus [24].
Take `CN1CCC(=C2c3ccccc3C=Cc3ccccc32)CC1` [CYPROHEPTADINE]: the Average consumed turned out to be 134 g in the experiment on Felis catus [25]; 56 g with Felis catus [26]; 80 g in the experiment with Felis catus [27]; 194 g in the experiment on Felis catus [28]; 135 g with Felis catus [29]; 157 g in the experiment on Felis catus [30]. Also, the Average consumed in the experiment with Felis catus [31] amounted to 75 g; in the experiment with Felis catus [32], 108 g; in the experiment with Felis catus [33] it was 157 g; with Felis catus [34] it was 179 g; with Felis catus [35] it was 109 g; in the experiment with Felis catus [36], 129 g.
